The values that follow come from ChEMBL document CHEMBL2203215, “Discovery of 6-[4-(6-nitroxyhexanoyl)piperazin-1-yl)]-9H-purine, as pharmacological post-conditioning agent” (Bioorg Med Chem, 2012).

The subject of data set [1] is Oryctolagus cuniculus. Briefly: Toxicity in New Zealand White rabbit ischemia/reperfusion model assessed as heart rate at total dose of 3.8 umol/kg administered bolus at 40th mins and 1st min before sustained ischemia measured at 20 mins ischemia period of initial ischemic insult. The class given is organism-based. The conditions noted are these: in vivo, iv.
In data set [2] the test system is Oryctolagus cuniculus. Briefly: Toxicity in New Zealand White rabbit ischemia/reperfusion model assessed as blood pressure at total dose of 3.8 umol/kg administered bolus at 40th mins and 1st min before sustained ischemia measured at 20 mins ischemia period of initial ischemic insult. The conditions noted are these: in vivo, iv. The class given is organism-based.

Data set [3] concerns Oryctolagus cuniculus. Briefly: Toxicity in New Zealand White rabbit ischemia/reperfusion model assessed as heart rate at total dose of 3.8 umol/kg administered bolus at 20th mins of ischemia and 1st min of reperfusion measured at 180 mins reperfusion is period of reperfusion. The class given is organism-based. The settings on record: in vivo, iv, 3 h.
The subject of data set [4] is Oryctolagus cuniculus. Briefly: Toxicity in New Zealand White rabbit ischemia/reperfusion model assessed as blood pressure at total dose of 3.8 umol/kg administered bolus at 20th mins of ischemia and 1st min of reperfusion measured at 180 mins reperfusion is period of reperfusion. The data set is classed as organism-based. The conditions noted are these: in vivo, iv, 3 h.

Data set [5] concerns Oryctolagus cuniculus. Briefly: Cardioprotective activity in New Zealand White rabbit ischemia/reperfusion model assessed as reduction of infarct size at total dose of 3.8 umol/kg administered bolus at 20th mins and 1st min of reperfusion. The data set is classed as functional. Also noted: scale not given: the % may be the effect or the level left. Summed up: (§1)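 Male rabbits (n = 6–8/group), anesthetized with thiopentone 30 mg/kg via ear vein, intubated and ventilated. Subjected to 30 min regional myocardial ischemia and 3 h reperfusion. Given as two boluses of 1.9 µmol/kg (3.8 µmol/kg total). Heart slices stained with 1% TTC (phosphate buffer pH 7.4, 20 min, 37 °C), then fixed in formaldehyde. Risk zone delineated under UV at 366 nm; infarct expressed relative to risk area.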

For data set [6], the system named is Oryctolagus cuniculus. Briefly: Cardioprotective activity in New Zealand White rabbit ischemia/reperfusion model assessed as reduction of infarct size at total dose of 3.8 umol/kg administered bolus at 40th mins and 1st min before sustained ischemia. Also noted: scale not given: the % may be the effect or the level left. The class given is functional. A digest of the protocol:
as §1

Data set [7] concerns Oryctolagus cuniculus. Briefly: Toxicity in New Zealand White rabbit ischemia/reperfusion model assessed as mortality at total dose of 3.8 umol/kg administered bolus measured at 10th and 15th mins of reperfusion. The class given is organism-based. The conditions noted are these: in vivo. Summed up: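 Male rabbits, randomized (n = 6–8 per group), anesthetized with sodium thiopentone 30 mg/kg into an ear vein, intubated and mechanically ventilated. Regional myocardial ischemia for 30 min, then 3 h reperfusion. Compound given as bolus at the 20th min of ischemia and the 1st min of reperfusion, total dose 3.8 µmol/kg. Animal survival was followed through reperfusion.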

For data set [8], the system named is Oryctolagus cuniculus. Briefly: Cardioprotective activity in New Zealand White rabbit ischemia/reperfusion model assessed as increase of eNOS phosphorylated level at total dose of 3.8 umol/kg administered bolus at 40th mins and 1st min before sustained ischemia by Western blot analysis. The data set is classed as functional, organism-based. A general note: A western blot detects proteins with antibodies after separation by electrophoresis.

Data set [9] concerns Oryctolagus cuniculus. Briefly: Cardioprotective activity in New Zealand White rabbit ischemia/reperfusion model assessed as increase of phosphorylated Akt level at total dose of 3.8 umol/kg administered bolus at 40th mins and 1st min before sustained ischemia by Western blot analysis. The class given is functional, organism-based.
Data set [10] concerns Oryctolagus cuniculus. Briefly: Cardioprotective activity in New Zealand White rabbit ischemia/reperfusion model assessed as reduction of infarct to risk area ratio at total dose of 3.8 umol/kg administered bolus. The data set is classed as functional. Also noted: scale not given: the % may be the effect or the level left. A digest of the protocol:
as §1

Molecules are shown by their SMILES. Active and inactive are the calls of the source. No cut-off for these calls is given here.

On to `O=C(CCCCC1CCSS1)N1CCN(c2ncnc3[nH]cnc23)CC1` (stereo not given), for which the Activity with Oryctolagus cuniculus [1] was 279 bpm; with Oryctolagus cuniculus [2] it was 106 mmHg; with Oryctolagus cuniculus [3] it was 271 bpm; in the data set on Oryctolagus cuniculus [4] it was 101 mmHg; in the data set with Oryctolagus cuniculus [5] it was 28.6%.
Take `O=C(CO[N+](=O)[O-])N1CCN(c2ncnc3[nH]cnc23)CC1`: the Activity came out at 278 bpm in the data set with Oryctolagus cuniculus [1]; 114 mmHg with Oryctolagus cuniculus [2]; 274 bpm in the data set with Oryctolagus cuniculus [3]; 109 mmHg with Oryctolagus cuniculus [4]; 37.3% with Oryctolagus cuniculus [6]; 26.2% with Oryctolagus cuniculus [5].
For the compound `O=C(Cn1cnc2c(N3CCCCC3)ncnc21)NCCO[N+](=O)[O-]`, the Activity in the data set on Oryctolagus cuniculus [1] is reported as 280 bpm; in the data set with Oryctolagus cuniculus [2] it was 115 mmHg; in the data set with Oryctolagus cuniculus [3], 276 bpm; in the data set on Oryctolagus cuniculus [4] it was 102 mmHg; in the data set with Oryctolagus cuniculus [6], 28.4%; in the data set on Oryctolagus cuniculus [7], “Toxic”.
Turning to `O=[N+]([O-])OCCCCCCn1cnc2c(N3CCCCC3)ncnc21`, the Activity in the data set on Oryctolagus cuniculus [1] turned out to be 276 bpm; with Oryctolagus cuniculus [2], 112 mmHg; with Oryctolagus cuniculus [3], 270 bpm; with Oryctolagus cuniculus [4], 104 mmHg; in the data set with Oryctolagus cuniculus [6], 19.8%; in the data set on Oryctolagus cuniculus [5], 36.8%. Besides, the result in the data set on Oryctolagus cuniculus [8] and with Oryctolagus cuniculus [9] was Active.
In the case of `O=[N+]([O-])OC[C@H]1O[C@@H](n2cnc3c(N4CCCCC4)ncnc32)[C@H](O)[C@@H]1O`, the Activity with Oryctolagus cuniculus [1] is 279 bpm; with Oryctolagus cuniculus [2] it was 113 mmHg; with Oryctolagus cuniculus [3], 271 bpm; in the data set with Oryctolagus cuniculus [4], 110 mmHg; in the data set on Oryctolagus cuniculus [6], 17.9%; in the data set with Oryctolagus cuniculus [5] it was 22.7%.
Turning to `O=C(CCCCCO[N+](=O)[O-])N1CCN(c2ncnc3[nH]cnc23)CC1`, the Activity was 278 bpm in the data set on Oryctolagus cuniculus [1]; 117 mmHg with Oryctolagus cuniculus [2]; 269 bpm in the data set on Oryctolagus cuniculus [3]; 112 mmHg in the data set with Oryctolagus cuniculus [4]; 24.9% with Oryctolagus cuniculus [6]; 13.4% with Oryctolagus cuniculus [5]. Moreover, the Activity in the data set on Oryctolagus cuniculus [10] was 12.3%.
Consider `O=C(CNc1ncnc2[nH]cnc12)NCCO[N+](=O)[O-]`, for which the Activity is 282 bpm in the data set with Oryctolagus cuniculus [1]; 110 mmHg with Oryctolagus cuniculus [2]; 273 bpm with Oryctolagus cuniculus [3]; 104 mmHg in the data set on Oryctolagus cuniculus [4]; 34.8% in the data set with Oryctolagus cuniculus [6]; “Toxic” in the data set with Oryctolagus cuniculus [7].
Regarding `O=C(NCCO[N+](=O)[O-])c1nc2c(N3CCCCC3)ncnc2[nH]1`, the Activity in the data set on Oryctolagus cuniculus [1] was 274 bpm; in the data set on Oryctolagus cuniculus [2], 112 mmHg; in the data set on Oryctolagus cuniculus [3] it was 269 bpm; with Oryctolagus cuniculus [4], 103 mmHg; with Oryctolagus cuniculus [6], 34.4%; with Oryctolagus cuniculus [7], “Toxic”.
Take `Nc1ncnc2c1ncn2[C@@H]1O[C@H](CO[N+](=O)[O-])[C@@H](O)[C@H]1O`: the Activity turned out to be 284 bpm with Oryctolagus cuniculus [1]; 102 mmHg in the data set with Oryctolagus cuniculus [2]; 275 bpm in the data set on Oryctolagus cuniculus [3]; 98 mmHg in the data set with Oryctolagus cuniculus [4]; 40.2% with Oryctolagus cuniculus [5].
